Data set [1] relates to Plasma. Kind of data set: Half life in Sprague-Dawley rat plasma at 1 uM by LC-MS/MS analysis. The class given is ADME, cell-free. The method in brief: (§1)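 Compound at 1.0 μM was incubated in plasma at 37 °C and sampled at 0, 1, 3, 5 and 24 h. Proteins were precipitated with cold acetonitrile containing internal standard, and samples were analysed by LC–MS/MS for percent remaining. Half-life came from regression analysis.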

Data set [2] has as its system Liver microsome. Kind of data set: Half life in Sprague-Dawley rat liver microsomes at 1 uM by reversed phase LC/MS analysis. The format is ADME. The procedure, abridged:
(§2)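 Liver microsomes were from humans (pooled from 10 male donors) or male Sprague–Dawley rats aged 8–10 weeks. Incubations used 0.125 mg/mL total protein and 1.0 μM drug at 37 °C, sampled at 0, 5, 15, 30 and 60 min. Parent-to-product transitions were read by reversed-phase LC with triple quadrupole MS, and % remaining was taken relative to time zero. t1/2 = −ln(2)/k, with k from log–linear regression.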
A general note: Liver microsomes are a subcellular fraction often used to study metabolism.

The test system of data set [3] is Liver microsome. Put plainly: Half life in human liver microsomes at 1 uM by reversed phase LC/MS analysis. The class given is ADME. The method in brief: as §2
Data set [4] concerns Plasma. Kind of data set: Metabolic stability in Sprague-Dawley rat plasma assessed as compound remaining at 1 uM measured at 3 hrs by LC-MS/MS analysis. The format is ADME, cell-free. The method in brief: as §1
Data set [5] is described as follows: Aqueous solubility of the compound at pH 6.8 after 24 hrs by shake flask method. The format is physicochemical. The note with it: buffer, pH 6.8, 24 h. The method in brief:
(§3)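 Miniaturized shake-flask method: analyte at 1.0 mM in aqueous solution at pH 1.0 or 6.8, shaken gently (600 rpm) in a syringeless filter at room temperature for 24 h. Filtrate was collected after a further 30 min, diluted in 50:50 MeCN/water with 0.1% formic acid, and analysed by LC–MS/MS. Calibration range was 0.05–12.5 μM at pH 6.8 and 5.0–25000 μM at pH 1.0.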

Data set [6] deals with Botulinum neurotoxin type A (Clostridium botulinum, UniProt P0DPI0).
In data set [7] the test system is Liver microsome. Put plainly: Drug metabolism in Sprague-Dawley rat liver microsomes assessed as metabolic rate at 1 uM by reversed phase LC/MS analysis. The class given is ADME. The procedure, abridged: as §2
Data set [8] deals with Liver microsome. Put plainly: Drug metabolism in human liver microsomes assessed as metabolic rate at 1 uM by reversed phase LC/MS analysis. The class given is ADME. The procedure, abridged:
as §2

Data set [9] concerns Plasma. Kind of data set: Half life in human plasma at 1 uM by LC-MS/MS analysis. The class given is ADME, cell-free. The procedure, abridged:
as §1

Data set [10] in a line: Aqueous solubility of the compound at pH 1 after 24 hrs by shake flask method. The format is physicochemical. The method in brief: as §3
Data set [11] relates to Plasma. Put plainly: Metabolic stability in human plasma assessed as compound remaining at 1 uM measured at 3 hrs by LC-MS/MS analysis. The format is ADME, cell-free. The procedure, abridged: as §1
For a further data set, the species on record is Homo sapiens. Put plainly: Half life in human. The note with it: in vivo. The class given is ADME, organism-based.
The test system of a further data set is Serum. Put plainly: Drug uptake in serum of alzheimer patient at 250 to 750 mg, po. The format is ADME, cell-free. The conditions noted are these: human, read-out: Drug uptake.

Molecules are shown by their SMILES. pIC50: −log10 of the molar value. Values after ≈ are worked out from the molar mass of the structure shown.

Botulinum neurotoxin type A, sequence (P0DPI0 2-448 limits assumed): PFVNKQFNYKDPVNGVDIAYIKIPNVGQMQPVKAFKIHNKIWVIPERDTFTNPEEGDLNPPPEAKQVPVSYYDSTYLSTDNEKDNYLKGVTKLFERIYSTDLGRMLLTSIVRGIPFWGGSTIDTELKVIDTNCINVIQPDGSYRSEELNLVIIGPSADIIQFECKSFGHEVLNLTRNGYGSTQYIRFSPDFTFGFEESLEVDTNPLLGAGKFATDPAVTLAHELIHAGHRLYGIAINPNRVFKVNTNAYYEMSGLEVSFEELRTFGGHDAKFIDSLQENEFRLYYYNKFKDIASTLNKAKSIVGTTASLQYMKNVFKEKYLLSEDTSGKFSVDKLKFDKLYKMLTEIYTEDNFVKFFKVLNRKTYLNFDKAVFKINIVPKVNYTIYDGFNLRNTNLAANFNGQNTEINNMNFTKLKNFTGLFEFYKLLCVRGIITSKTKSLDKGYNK

Usually solubility stands for how much of the substance goes into solution per volume. High values mean much dissolved substance, low ones little dissolved substance. The term pIC50 denotes the negative decadic logarithm of the IC50, by convention in mol/L. A word on the thermodynamic solubility: it is the concentration in solution at equilibrium with solid. For `Oc1c(C(Nc2ccccn2)c2ccccc2)ccc2cccnc12` (stereo not drawn), the t1/2 in the data set on Plasma [1] was 13.5 h; in the data set on Liver microsome [2] it was 0.143 h; in the data set on Liver microsome [3], 0.493 h; in the data set with Plasma [9], 11.4 h. For the same compound, the Stability in the data set on Plasma [4] is on record as 67.3%. In addition, in [5], the solubility is 0.078 µM (≈ 0.0255 µg/mL). The compound also had a negative-log IC50 (pIC50) in [6] of 5.66. For the same compound, the Drug metabolism with Liver microsome [7] was 0.637 µM/min/mg; in the data set on Liver microsome [8], 0.186 µM/min/mg. Further, the thermodynamic solubility at 24 h in data set [10] turned out to be 1170 µM (≈ 384 µg/mL).

Take `Cc1ccnc(NC(c2ccc([N+](=O)[O-])cc2)c2ccc3ccc(C)nc3c2O)c1` (stereo not drawn): the t1/2 was determined as 109 h in the data set with Plasma [1], 0.338 h with Liver microsome [2], 1.93 h in the data set with Liver microsome [3] and 42 h in the data set on Plasma [9]. In addition, the figures for the Stability with Plasma [4] and in the data set on Plasma [11] were 98.5% and 92.2%, respectively. This compound also gave a pIC50 in data set [6] of 6.00. The results for the Drug metabolism in the data set with Liver microsome [7] and in the data set with Liver microsome [8] were 0.271 µM/min/mg and 0.047 µM/min/mg, respectively. In data set [10], this compound registered a thermodynamic solubility at 24 h of 997 µM (≈ 399 µg/mL).

For `Cc1ccnc(NC(c2ccc([N+](=O)[O-])cc2)c2ccc3cccnc3c2O)c1` (stereo not drawn), the t1/2 in the data set with Plasma [1] stood at 51.1 h; in the data set with Liver microsome [2], 0.703 h; in the data set with Liver microsome [3], 0.425 h; with Plasma [9] it was 24.4 h. For the same compound, the figures for the Stability in the data set on Plasma [4] and in the data set with Plasma [11] were 100% and 90.9%, respectively. Further, the pIC50 in data set [6] was 5.37. Also, the Drug metabolism with Liver microsome [7] stood at 0.13 µM/min/mg; with Liver microsome [8] it was 0.215 µM/min/mg. The compound further displayed a solubility (thermodynamic) at 24 h in data set [10] of 1050 µM (≈ 405 µg/mL).

As to `Oc1c(Cl)cc(Cl)c2cccnc12` [CHLOROXINE], the t1/2 came out at 67.7 h with Plasma [1], 0.917 h in the data set with Liver microsome [2], 0.815 h in the data set with Liver microsome [3] and 18.6 h with Plasma [9]. Moreover, the Stability in the data set with Plasma [4] and in the data set on Plasma [11] was 100% each time. In [5], the solubility was 0.532 µM (≈ 0.114 µg/mL). In [6], this compound had a pIC50 of 4.94. Besides, the Drug metabolism with Liver microsome [7] turned out to be 0.1 µM/min/mg; in the data set with Liver microsome [8], 0.112 µM/min/mg. Also, in data set [10], the thermodynamic solubility at 24 h is 326 µM (≈ 69.8 µg/mL).

Take `Cc1ccc2c(Cl)cc(Cl)c(O)c2n1` [CHLORQUINALDOL]: the t1/2 in the data set with Plasma [1] was determined as 115 h; with Liver microsome [2] it was 0.643 h; in the data set with Liver microsome [3] it was 0.48 h; with Plasma [9] it was 24.5 h. In addition, the values for the Stability in the data set with Plasma [4] and in the data set with Plasma [11] were 96.9% and 92.2%, respectively. The pIC50 in [6] was 5.00. In addition, the Drug metabolism in the data set on Liver microsome [7] was determined as 0.142 µM/min/mg; in the data set with Liver microsome [8], 0.19 µM/min/mg. For the same compound, the thermodynamic solubility at 24 h in data set [10] was 1100 µM (≈ 250 µg/mL).

As for `Oc1c(I)cc(Cl)c2cccnc12` [CLIOQUINOL], the t1/2 with Plasma [1] stood at 136 h; with Liver microsome [2], 1.28 h; with Liver microsome [3], 1.06 h; in the data set listed under Homo sapiens, 11 h; in the data set with Plasma [9], 42.4 h. For the same compound, the Stability with Plasma [4] was 83.9%; with Plasma [11], 100%. In addition, the pIC50 in data set [6] is 4.69. For the same compound, the Drug metabolism with Liver microsome [7] worked out at 0.071 µM/min/mg; in the data set on Liver microsome [8], 0.086 µM/min/mg. Further, the concentration with Serum was determined as 13 µM. Further, in data set [10], the thermodynamic solubility at 24 h worked out at 38.1 µM (≈ 11.6 µg/mL).

(Values after ChEMBL document CHEMBL3112564, “Identification of clinically viable quinolinol inhibitors of botulinum neurotoxin A light chain” (J Med Chem, 2014).)
